Experimental data: ChEMBL document CHEMBL1821556, “Structure-activity relationships of antitubercular nitroimidazoles. 3. Exploration of the linker and lipophilic tail of ((s)-2-nitro-6,7-dihydro-5H-imidazo[2,1-b][1,3]oxazin-6-yl)-(4-trifluoromethoxybenzyl)amine (6-amino PA-824)” (J Med Chem, 2011)
In brackets after ≈: the same amount, converted by molar mass.

Tests used:
[1] = system: Mycobacterium tuberculosis; assay: Antitubercular activity against Mycobacterium tuberculosis; type: functional
Method in brief: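 Whole-cell assay against replicating Mtb, scored as MIC99 in μM. Run multiple times in two independent laboratories, with discrepant results repeated until concordant. Values are averages of multiple measurements ± SD.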

[2] = system: Mycobacterium tuberculosis; assay: Bactericidal activity against Mycobacterium tuberculosis assessed as minimum concentration required for anaerobicidal activity; type: functional
Method in brief: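 Minimum anaerobicidal concentration (μM) against non-replicating Mtb. Run multiple times in two independent laboratories, with discrepant results repeated until concordant. Values are averages of multiple measurements ± SD.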

[3] = Solubility of the compound at pH 6.8; type: physicochemical; conditions: buffer
[4] = system: Liver; assay: Intrinsic clearance in mouse liver microsome at 5 mg/kg, iv after 24 hrs by LC/MS/MS analysis; type: ADME; conditions: microsomes
[5] = system: Liver; assay: Half life in mouse liver microsome at 5 mg/kg, iv after 24 hrs by LC/MS/MS analysis; type: ADME; conditions: microsomes
[6] = Solubility of the compound; type: physicochemical
Method in brief: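 Solubility was measured in buffer at pH 6.8 and reported in μg/mL.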

[7] = Elimination half life in mouse at 5 mg/kg, iv by LC/MS/MS analysis; type: ADME, organism-based; design: dose 5 mg/kg, route intravenous; conditions: in vivo, read-out: beta t1/2 (converted)
Method in brief: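 Single intravenous dose of 5mg/kg, using the supernatant of a centrifuged formulation. Blood was sampled at time points from 1min to 24h after dosing. Plasma was extracted and analysed by LC/MS/MS. Pharmacokinetic parameters, including elimination half-life, came from non-compartmental analysis.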

SMILES | MIC99 [1] [µM] | Activity [2] [µM] | solubility [3] [µg/mL] | CL [4] [µL/min/mg] | t1/2 [5] [min] | solubility [6] | half-life [7] [min] | solubility ([3]; read-out: solubility) [µg/mL]
O=CN(Cc1ccc(OC(F)(F)F)cc1)[C@@H]1COc2nc([N+](=O)[O-])cn2C1 | 0.79 (≈ 0.305 µg/mL) | 12.5 | – | – | – | – | – | –
O=[N+]([O-])c1cn2c(n1)OC[C@@H](NCc1ccc(OC(F)(F)F)cc1OCC1CC1)C2 | 0.1 (≈ 0.0428 µg/mL) | 4.2 | 6 (≈ 14 µM) | 866.3 | 1.6 | – | – | –
O=[N+]([O-])c1cn2c(n1)OC[C@@H](NCc1ccc(OC(F)(F)F)cc1Cl)C2 | 0.13 (≈ 0.0511 µg/mL) | 2.1 | 30 (≈ 76.4 µM) | 69.7 | 19.9 | – | – | –
O=[N+]([O-])c1cn2c(n1)OC[C@@H](NCc1ccc(OC(F)(F)F)cc1OC1CC1)C2 | 0.06 (≈ 0.0249 µg/mL) | 2 | 11 (≈ 26.5 µM) | 150.7 | 9.2 | – | – | –
CN1CCN(c2cc(CN[C@@H]3COc4nc([N+](=O)[O-])cn4C3)ccc2OC(F)(F)F)CC1 | 0.17 (≈ 0.0776 µg/mL) | 7.8 | – | – | – | – | – | –
COc1cc(OC(F)(F)F)ccc1CN[C@@H]1COc2nc([N+](=O)[O-])cn2C1 | 0.23 (≈ 0.0893 µg/mL) | 5.2 | – | – | – | – | – | –
O=[N+]([O-])c1cn2c(n1)OC[C@@H](NC(c1ccc(OC(F)(F)F)cc1)c1ncc[nH]1)C2 (mixture of isomers) | 0.52 | 17 | – | – | – | – | – | –
CCCC(N[C@@H]1COc2nc([N+](=O)[O-])cn2C1)c1ccc(OC(F)(F)F)cc1 (mixture of isomers) | 0.27 | 3.8 | – | – | – | – | – | –
O=C(c1ccccc1Cl)N(Cc1ccc(OC(F)(F)F)cc1)[C@@H]1COc2nc([N+](=O)[O-])cn2C1 | 5.6 (≈ 2.78 µg/mL) | >50 | – | – | – | – | – | –
O=C(c1ccccc1)N(Cc1ccc(OC(F)(F)F)cc1)[C@@H]1COc2nc([N+](=O)[O-])cn2C1 | 8.8 (≈ 4.07 µg/mL) | >50 | – | – | – | – | – | –
CCC(=O)N(Cc1ccc(OC(F)(F)F)cc1)[C@@H]1COc2nc([N+](=O)[O-])cn2C1 | – | – | – | – | – | Insoluble | – | –
NC(=O)C(N[C@@H]1COc2nc([N+](=O)[O-])cn2C1)c1ccc(OC(F)(F)F)cc1 (mixture of isomers) | 0.41 | 30 | – | – | – | – | – | –
O=[N+]([O-])c1cn2c(n1)OC[C@@H](NCc1ccc(OC(F)(F)F)cc1F)C2 | 0.12 (≈ 0.0452 µg/mL) | 2.5 | 72 (≈ 191 µM) | 95.6 | 14.5 | – | – | –
O=[N+]([O-])c1cn2c(n1)OC[C@@H](NCc1ccc(OC(F)(F)F)cc1N1CCCCC1)C2 | 0.21 (≈ 0.0927 µg/mL) | 11 | – | – | – | – | – | –
O=[N+]([O-])c1cn2c(n1)OC[C@@H](NCc1ccc(OC(F)(F)F)cc1)C2 | 0.36 (≈ 0.129 µg/mL) | 14 | – | – | – | – | – | –
CCCN(Cc1ccc(OC(F)(F)F)cc1)[C@@H]1COc2nc([N+](=O)[O-])cn2C1 | 0.11 (≈ 0.044 µg/mL) | 3.8 | < 2 | 407 | 3.4 | – | – | –
CN(Cc1ccc(OC(F)(F)F)cc1)[C@@H]1COc2nc([N+](=O)[O-])cn2C1 | 0.15 (≈ 0.0558 µg/mL) | 2.5 | 10 (≈ 26.9 µM) | 124.9 | 11 | – | – | –
O=[N+]([O-])c1cn2c(n1)OC[C@@H](NCc1ccc(OC(F)(F)F)cc1Oc1ccccc1)C2 | 0.06 (≈ 0.027 µg/mL) | 4.4 | 3 (≈ 6.66 µM) | 216.6 | 6.4 | – | – | –
O=[N+]([O-])c1cn2c(n1)OC[C@@H](NCc1ccc(OC(F)(F)F)cc1Br)C2 | 0.09 (≈ 0.0393 µg/mL) | 2 | – | – | – | – | – | –
CCC(N[C@@H]1COc2nc([N+](=O)[O-])cn2C1)c1ccc(OC(F)(F)F)cc1 (mixture of isomers) | 0.36 | 3.1 | – | – | – | – | – | –
COc1cc(CO[C@@H]2COc3nc([N+](=O)[O-])cn3C2)ccc1OC(F)(F)F | 0.13 (≈ 0.0506 µg/mL) | 4.2 | – | – | – | – | – | –
COC(=O)c1cc(CN[C@@H]2COc3nc([N+](=O)[O-])cn3C2)ccc1OC(F)(F)F | 0.14 (≈ 0.0583 µg/mL) | 11 | – | – | – | – | – | –
O=[N+]([O-])c1cn2c(n1)OC[C@@H](NCc1ccc(OC(F)(F)F)c(Cl)c1)C2 | 0.12 (≈ 0.0471 µg/mL) | 4.2 | – | 103.4 | 13.4 | – | 258 | –

SMILES | MIC99 [1] [µM] | Activity [2] [µM] | solubility [3] [µg/mL] | CL [4] [µL/min/mg] | t1/2 [5] [min] | solubility [6] | half-life [7] [min] | solubility ([3]; read-out: solubility) [µg/mL]
CC(C)N(Cc1ccc(OC(F)(F)F)cc1)[C@@H]1COc2nc([N+](=O)[O-])cn2C1 | 0.34 (≈ 0.136 µg/mL) | 11 | < 2 | 433 | 3.2 | – | – | –
CC(=O)N(Cc1ccc(OC(F)(F)F)cc1)[C@@H]1COc2nc([N+](=O)[O-])cn2C1 | 50 (≈ 20 µg/mL) | >50 | – | – | – | – | – | –
COc1cc(CN[C@@H]2COc3nc([N+](=O)[O-])cn3C2)ccc1OC(F)(F)F | 0.07 (≈ 0.0272 µg/mL) | 2.1 | – | – | – | – | – | –
O=C(c1ccc(Cl)cc1)N(Cc1ccc(OC(F)(F)F)cc1)[C@@H]1COc2nc([N+](=O)[O-])cn2C1 | 1.3 (≈ 0.646 µg/mL) | 7.8 | – | – | – | – | – | –
CC(N[C@@H]1COc2nc([N+](=O)[O-])cn2C1)c1ccc(OC(F)(F)F)cc1 (mixture of isomers) | 0.44 | 5.6 | – | – | – | – | – | –
CCCCC(N[C@@H]1COc2nc([N+](=O)[O-])cn2C1)c1ccc(OC(F)(F)F)cc1 (mixture of isomers) | 0.15 | 4.4 | – | – | – | – | – | –
O=[N+]([O-])c1cn2c(n1)OC[C@@H](NC(CCO)c1ccc(OC(F)(F)F)cc1)C2 (mixture of isomers) | 0.13 | 23 | – | – | – | – | – | –
O=[N+]([O-])c1cn2c(n1)OC[C@@H](OCc1ccc(OC(F)(F)F)cc1)C2 [PRETOMANID] | 0.63 (≈ 0.226 µg/mL) | 8.8 | – | – | – | – | – | –
O=[N+]([O-])c1cn2c(n1)OC[C@@H](OCc1ccc(OC(F)(F)F)c(O)c1)C2 | 0.14 (≈ 0.0525 µg/mL) | 8.3 | – | – | – | – | – | –
O=[N+]([O-])c1cn2c(n1)OC[C@@H](NCc1ccc(OC(F)(F)F)c(Oc3ccccc3)c1)C2 | 0.14 (≈ 0.0631 µg/mL) | 3.9 | – | 149 | 9.3 | – | – | < 2
O=[N+]([O-])c1cn2c(n1)OC[C@@H](NCc1ccc(OC(F)(F)F)c(N3CCOCC3)c1)C2 | 0.15 (≈ 0.0665 µg/mL) | 7 | – | – | – | – | – | –
O=[N+]([O-])c1cn2c(n1)OC[C@@H](NC(c1ccc(OC(F)(F)F)cc1)c1ncco1)C2 (mixture of isomers) | 0.4 | 7.8 | – | – | – | – | – | –
O=[N+]([O-])c1cn2c(n1)OC[C@@H](NCc1ccc(OC(F)(F)F)cc1OCc1ccccc1)C2 | 0.24 (≈ 0.111 µg/mL) | 7.5 | – | – | – | – | – | –
O=C(c1cccc(Cl)c1)N(Cc1ccc(OC(F)(F)F)cc1)[C@@H]1COc2nc([N+](=O)[O-])cn2C1 | 7.5 (≈ 3.73 µg/mL) | 21 | – | – | – | – | – | –
O=[N+]([O-])c1cn2c(n1)OC[C@@H](NCc1ccc(OC(F)(F)F)cc1O)C2 | 0.09 (≈ 0.0337 µg/mL) | 4.4 | 25 (≈ 66.8 µM) | 96.9 | 14.3 | – | – | –
CCNC(=O)N(Cc1ccc(OC(F)(F)F)cc1)[C@@H]1COc2nc([N+](=O)[O-])cn2C1 | 17 (≈ 7.3 µg/mL) | 69 | – | – | – | – | – | –
O=[N+]([O-])c1cn2c(n1)OC[C@@H](OCc1ccc(OC(F)(F)F)c(F)c1)C2 | 0.17 (≈ 0.0641 µg/mL) | 7.5 | – | – | – | – | – | –
O=[N+]([O-])c1cn2c(n1)OC[C@@H](NCc1ccc(OC(F)(F)F)c(F)c1)C2 | 0.12 (≈ 0.0452 µg/mL) | 4.2 | – | 58.7 | 23.6 | – | – | –
O=[N+]([O-])c1cn2c(n1)OC[C@@H](NCc1ccc(OC(F)(F)F)c(O)c1)C2 | 0.16 (≈ 0.0599 µg/mL) | 7.5 | – | 61.9 | 22.4 | – | 24 | –
O=[N+]([O-])c1cn2c(n1)OC[C@@H](NCc1ccc(OC(F)(F)F)cc1N1CCOCC1)C2 | 0.15 (≈ 0.0665 µg/mL) | 10 | – | – | – | – | – | –
CN1CCN(c2cc(OC(F)(F)F)ccc2CN[C@@H]2COc3nc([N+](=O)[O-])cn3C2)CC1 | 2.2 (≈ 1 µg/mL) | 33 | – | – | – | – | – | –
O=[N+]([O-])c1cn2c(n1)OC[C@@H](NC(CO)c1ccc(OC(F)(F)F)cc1)C2 (mixture of isomers) | 0.3 | 11 | – | – | – | – | – | –
